Here are results for four compounds from publication PMC8134988 (Heliyon, 2021).

The structures appear in SMILES notation. Values joined by “and” are separate entries in the source; they are usually repeats but may differ in a detail not shown here. Equal entries are not always repeated. A value given as a limit tells only on which side of the number the result lay.

Data set [1] concerns T. cruzi strain HA trypomastigotes. The note with it: ref Garcia et al. 2010; cited from earlier work.
Data set [2] in a line: In vitro cytotoxicity in U-937 cells. In kind it is cell-based. The note with it: human, U-937 cells (non-infected). Put shortly:
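Non-infected U-937 cells at 10^5 cells/mL were mixed 1:1 with compound solutions at 200, 50, 12.5 and 3.125 µg/mL, alongside benznidazole, and held 72 h at 37 °C. MTT was added for 3 h, then formazan was dissolved in isopropanol/SDS and read at 570 nm. Viability was expressed versus unexposed cells, mortality as 100 − %viability, and LC50 was obtained by probit analysis.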

Data set [3] concerns T. cruzi Talahuen strain intracellular amastigotes. In words: Anti-T. cruzi in vitro assay in intracellular amastigotes. In kind it is cell-based, Trypanosoma cruzi. The note with it: for SI (selectivity index = LC50/EC50): LC50 U-937 / EC50 T. cruzi; for antitrypanosomal activity class: classified by EC50 in μg/mL.
Data set [4] deals with T. cruzi blood trypomastigotes (Talahuen strain). Nature of the data set: In vivo therapeutic response in BALB/c mice infected with T. cruzi. Further details: species or system Mus musculus (BALB/c mice). The note with it: at the end of treatment. Put shortly: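 BALB/c mice were inoculated intraperitoneally with 100 blood trypomastigotes of the Tulahuen β-gal strain taken from donor mice. From the first day of parasitaemia, seven groups (n = 6) were dosed orally at 100 mg/kg/day for 25 days with test compound, benznidazole or nothing. Parasitaemia per 0.1 mL blood was counted by hematocrit at TD0, TD25 and PTD30/60/90. Reduction was calculated per mouse against pre-treatment parasitaemia. Mice negative in all tests were scored cured.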

As a reminder, the CC50 is the concentration at which the toxic effect on the cells reaches its halfway point. A high value points to lower toxicity to the cells.

On to `COc1cccc(/C=C/c2ccc3ccccc3n2)c1OC` [(E)-2-(2,3-dimetoxystyryl) quinoline], for which the “inhibition of the presence of the parasite” value in data set [1] was 34.1%.

`O=C(Cn1ccnc1[N+](=O)[O-])NCc1ccccc1` [Benznidazol (BZ), Benznidazol, reference compound]: in data set [2], the CC50 at 72 h was > 200 µg/mL and 491 µM. For the same compound, the “SI (selectivity index = LC50/EC50)” value in data set [3] is 8.7. In data set [4], this compound displayed a mice cured of 100%. Moreover, the parasitaemia status entry in data set [4] (100 mg/kg/day) was “negative”.

For the compound `CC(=O)Oc1ccc(/C=C/c2ccc3cccc(OC(C)=O)c3n2)c(OC(C)=O)c1` [Compound 3g, (E)-4-(2-(8-Acetoxyquinolin-2-yl)vinyl)-1,3-phenylene diacetate], the CC50 at 72 h in data set [2] is 6.9 µg/mL and 17.2 µM. Besides, in data set [3], the antitrypanosomal activity class result was “moderate (Moderate activity: 25 μg/mL > EC50 < 50 μg/mL)”.

Regarding `COc1cc(/C=C/c2ccc3cccc(OC(C)=O)c3n2)ccc1OC(C)=O` [Compound 3h, (E)-2-(4-Acetoxy-3-methoxystyryl)quinolin-8-yl acetate], in data set [2], the CC50 at 72 h was 5.9 µg/mL and 15.6 µM. In data set [3], the “SI (selectivity index = LC50/EC50)” value was found to be 0.2 and the antitrypanosomal activity class entry is “moderate (Moderate activity: 25 μg/mL > EC50 < 50 μg/mL)”.
